From ChEMBL document CHEMBL1127808, “Structure-distribution relationships for metal-labeled myocardial imaging agents: comparison of a series of cationic gallium (III) complexes with hexadentate bis(salicylaldimine) ligands” (J Med Chem, 1994) come the findings set out here.

Common to all, as to assay type: functional
Test [1] relates to Rattus norvegicus. Description: Retention of tracer Gallium in kidney of rats after intravenous administration and Gallium-67 Bis(salicylaldimine) after 1 min. The gist of the method: (§1)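 Male Sprague-Dawley rats under ether anesthesia received a femoral vein bolus of no-carrier-added 67Ga complex (1–3 μCi, 0.1–0.2 mL; 5% ethanol in 0.16 M NaCl with 5–10% propylene glycol, filtered 0.2 μm). Injected dose was found by weighing the syringe. Rats were decapitated at 1 or 120 min. Organs were blotted, weighed and gamma counted against an injectate standard, giving percent injected dose per organ. Blood was taken as 7% of body mass. Mean ± SD, n = 3–4.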

Test [2] has as its system Rattus norvegicus. The experiment in a line: Retention of tracer Gallium in heart of rats after intravenous administration and Gallium-67 Bis(salicylaldimine) after 120 min. The gist of the method:
as §1

The subject of test [3] is Rattus norvegicus. The experiment in a line: Retention of tracer Gallium in blood of rats after intravenous administration and Gallium-67 Bis(salicylaldimine) after 1 min. In a few lines:
as §1

Test [4] has as its system Rattus norvegicus. Description: Retention of tracer Gallium in blood of rats after intravenous administration and Gallium-67 Bis(salicylaldimine) after 120 min. The gist of the method:
as §1

For test [5], the system named is Rattus norvegicus. Description: Retention of tracer Gallium in lung of rats after intravenous administration and Gallium-67 Bis(salicylaldimine) after 1 min. The gist of the method:
as §1

Test [6] can be described thus: Ratio of retention of tracer Gallium in Heart to Liver was determined after intravenous administration to rats after 1 min. In a few lines: (§2)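 Heart-to-liver and heart-to-blood ratios were calculated from percent injected dose per gram of tissue. No-carrier-added 67Ga complex (1–3 μCi, 0.1–0.2 mL) in 5% ethanol/saline with 5–10% propylene glycol, radiochemical purity >98%, was given as a femoral vein bolus to male Sprague-Dawley rats under ether anesthesia. Rats were decapitated at 1, 15 or 120 min and tissues gamma counted. Mean ± SD, n = 3–4.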

The test system of test [7] is Rattus norvegicus. The experiment in a line: Retention of tracer Gallium in liver of rats after intravenous administration and Gallium-67 Bis(salicylaldimine) after 120 min. The gist of the method:
as §1

The nature of test [8]: Ratio of retention of tracer Gallium in Heart to blood was determined after intravenous administration to rats after 120 min. In a few lines:
as §2

The subject of test [9] is Rattus norvegicus. Description: Retention of tracer Gallium in kidney of rats after intravenous administration and Gallium-67 Bis(salicylaldimine) after 120 min. In a few lines: as §1
Test [10] concerns Rattus norvegicus. The experiment in a line: Retention of tracer Gallium in liver of rats after intravenous administration and Gallium-67 Bis(salicylaldimine) after 1 min. In a few lines: as §1
Test [11] concerns Rattus norvegicus. The experiment in a line: Retention of tracer Gallium in heart of rats after intravenous administration and Gallium-67 Bis(salicylaldimine) after 1 min. The gist of the method: as §1
The nature of test [12]: Ratio of retention of tracer Gallium in Heart to blood was determined after intravenous administration to rats after 1 min. The gist of the method:
as §2

The nature of test [13]: Ratio of retention of tracer Gallium in Heart to Liver was determined after intravenous administration to rats after 15 min. In a few lines:
as §2

The subject of test [14] is Rattus norvegicus. The experiment in a line: Retention of tracer Gallium in lung of rats after intravenous administration and Gallium-67 Bis(salicylaldimine) after 120 min. In a few lines:
as §1

Test [15] in a line: Ratio of retention of tracer Gallium in Heart to blood was determined after intravenous administration to rats after 15 min. In a few lines:
as §2

The nature of test [16]: Ratio of retention of tracer Gallium in Heart to Liver was determined after intravenous administration to rats after 120 min. The gist of the method: as §2
The subject of test [17] is Rattus norvegicus. The experiment in a line: Retention of tracer Gallium in kidney of rats after intravenous administration and Gallium-67 Bis(salicylaldimine) after 120 min was determined. The gist of the method: as §1
Test [18] concerns Rattus norvegicus. The experiment in a line: Retention of tracer Gallium in kidney of rats after intravenous administration and Gallium-67 Bis(salicylaldimine) after 1 min was determined. The gist of the method: as §1

Molecules are shown by their SMILES.

In the case of `COc1ccc(O)c(/C=N/CCCNCCNCCC/N=C/c2cc(OC)ccc2O)c1`, the Injected dose in the test with Rattus norvegicus [1] stood at 7.64%; in the test on Rattus norvegicus [2] it was 0.23%; with Rattus norvegicus [3], 7.55%; with Rattus norvegicus [4] it was 1.11%; in the test with Rattus norvegicus [5], 0.79%; with Rattus norvegicus [7] it was 6.8%. The Injected dose with Rattus norvegicus [9] is 1.19%; in the test with Rattus norvegicus [10], 26.5%; in the test on Rattus norvegicus [11], 0.34%; in the test with Rattus norvegicus [14], 0.18%. Besides, the Ratio amounted to 0.15 in [6]; 4.3 in test [8]; 0.89 in test [12]; 0.19 in test [13]; 2.6 in test [15]; 0.42 in test [16].

For `COc1cc(O)c(/C=N/CCCNCCNCCC/N=C/c2c(O)cc(OC)cc2OC)c(OC)c1`, the Injected dose came to 5.26% with Rattus norvegicus [1]; 0.86% with Rattus norvegicus [2]; 8.49% with Rattus norvegicus [3]; 0.33% in the test with Rattus norvegicus [4]; 0.92% with Rattus norvegicus [5]; 3.1% in the test with Rattus norvegicus [7]. Further, the Injected dose in the test on Rattus norvegicus [9] is reported as 2.17%; in the test on Rattus norvegicus [10], 43%; in the test with Rattus norvegicus [11], 1.04%; in the test on Rattus norvegicus [14] it was 0.52%. In addition, the Ratio in [6] came out at 0.32; in test [8], 45.6; in test [12], 2.3; in test [13], 0.56; in test [15], 18.1; in [16] it was 4.1.

On to `COc1cc(C)c(/C=N/CCCNCCNCCC/N=C/c2c(C)cc(OC)cc2O)c(O)c1`, for which the Injected dose with Rattus norvegicus [1] amounted to 5.39%; in the test with Rattus norvegicus [2], 1.03%; in the test on Rattus norvegicus [3] it was 5.94%; in the test on Rattus norvegicus [4] it was 0.43%; in the test on Rattus norvegicus [5] it was 0.88%; in the test with Rattus norvegicus [7], 3.4%. In addition, the Injected dose was 1.94% in the test with Rattus norvegicus [9], 28.8% with Rattus norvegicus [10], 1.08% in the test on Rattus norvegicus [11] and 0.55% in the test with Rattus norvegicus [14]. Further, the Ratio in test [6] worked out at 0.45; in test [8] it was 45.1; in [12] it was 3.4; in [16], 3.6.

On to `COc1cc(O)c(/C=N\CC(C)(C)CNCCNCC(C)(C)C/N=C/c2c(O)cc(OC)cc2OC)c(OC)c1`, for which the Injected dose in the test with Rattus norvegicus [1] is 8.33%; in the test with Rattus norvegicus [2], 1.01%; in the test with Rattus norvegicus [3], 18.8%; in the test on Rattus norvegicus [4] it was 0.45%; in the test on Rattus norvegicus [5], 1.63%; in the test with Rattus norvegicus [7], 3.9%. Also, the Injected dose in the test on Rattus norvegicus [9] worked out at 5.4%; with Rattus norvegicus [10] it was 50.6%; in the test on Rattus norvegicus [11], 1.03%; with Rattus norvegicus [14], 0.64%. Further, the Ratio in [6] was 0.23; in test [8], 44.5; in test [12], 1.1; in test [13], 0.32; in test [15] it was 9.6; in [16], 3.24.

With `COc1ccc(/C=N/CCCNCCNCCC/N=C/c2ccc(OC)cc2O)c(O)c1`, the Injected dose was determined as 8.42% in the test with Rattus norvegicus [1]; 0.65% in the test with Rattus norvegicus [2]; 4.44% in the test with Rattus norvegicus [3]; 0.42% in the test on Rattus norvegicus [4]; 1.05% in the test on Rattus norvegicus [5]; 5.1% with Rattus norvegicus [7]. Further, the Injected dose in the test on Rattus norvegicus [9] came to 1.69%; in the test with Rattus norvegicus [10], 25.2%; in the test with Rattus norvegicus [11], 0.67%; in the test on Rattus norvegicus [14], 0.38%. Further, the Ratio in test [6] was determined as 0.32; in [8], 30.6; in test [12], 2.99; in [13], 0.62; in test [15] it was 17.6; in test [16], 1.6.

Turning to `COc1cc(O)c(/C=N/CCCNCCNCCC/N=C/c2cc(C)c(OC)cc2O)cc1C`, the Injected dose with Rattus norvegicus [17] worked out at 2.74%; in the test on Rattus norvegicus [2] it was 0.89%; in the test with Rattus norvegicus [3], 7.79%; in the test on Rattus norvegicus [4], 0.61%; with Rattus norvegicus [5], 0.79%; in the test with Rattus norvegicus [7], 5.3%. In addition, the Injected dose with Rattus norvegicus [10] was 39.5%; in the test with Rattus norvegicus [11], 0.88%; in the test on Rattus norvegicus [18], 5.14%; in the test with Rattus norvegicus [14], 0.42%. Moreover, the Ratio worked out at 0.14 in [6], 30 in [8], 2.1 in test [12] and 1.92 in test [16].

`CCN(CC)c1ccc(/C=N/CCCNCCNCCC/N=C/c2ccc(N(CC)CC)cc2O)c(O)c1`: the Injected dose in the test with Rattus norvegicus [1] came to 6.33%; with Rattus norvegicus [2] it was 0.65%; in the test on Rattus norvegicus [3], 11.1%; in the test on Rattus norvegicus [4] it was 1.27%; with Rattus norvegicus [5], 1.26%; in the test on Rattus norvegicus [7], 9.7%. The Injected dose in the test on Rattus norvegicus [9] turned out to be 4.67%; in the test with Rattus norvegicus [10], 38.1%; in the test with Rattus norvegicus [11], 0.69%; in the test with Rattus norvegicus [14] it was 0.67%. Moreover, the Ratio in test [6] is 0.24; in test [8], 9.2; in [12], 1.22; in test [13] it was 0.28; in test [15] it was 4.5; in [16], 0.86.

Take `CCN(CC)c1ccc(/C=N\CC(C)(C)CNCCNCC(C)(C)C/N=C/c2ccc(N(CC)CC)cc2O)c(O)c1`: the Injected dose in the test with Rattus norvegicus [1] was found to be 4.25%; with Rattus norvegicus [2] it was 0.4%; in the test on Rattus norvegicus [3], 30.6%; in the test on Rattus norvegicus [4], 1.06%; in the test on Rattus norvegicus [5], 5.3%; in the test on Rattus norvegicus [7], 11.1%. Moreover, the Injected dose with Rattus norvegicus [9] is reported as 5.17%; in the test with Rattus norvegicus [10], 47%; with Rattus norvegicus [11], 0.66%; with Rattus norvegicus [14], 1.31%. Also, the Ratio was 0.17 in [6]; 8.1 in [8]; 0.45 in [12]; 0.13 in [13]; 1.9 in test [15]; 0.5 in test [16].

Take `Oc1ccccc1/C=N/CCCNCCNCCC/N=C/c1ccccc1O`: the Injected dose is listed as 9.84% in the test with Rattus norvegicus [1]; 0.41% in the test on Rattus norvegicus [2]; 4.21% with Rattus norvegicus [3]; 0.64% with Rattus norvegicus [4]; 1% in the test on Rattus norvegicus [5]; 5.3% in the test on Rattus norvegicus [7]. The Injected dose with Rattus norvegicus [9] turned out to be 1.4%; with Rattus norvegicus [10] it was 26.7%; in the test with Rattus norvegicus [11] it was 0.45%; with Rattus norvegicus [14] it was 0.28%. The Ratio in [6] was found to be 0.2; in [8] it was 12.2; in [12] it was 2.15; in test [13], 0.51; in test [15], 8.3; in test [16], 0.9.

As to `CCOc1cc(C)c(/C=N/CCCNCCNCCC/N=C/c2c(C)cc(OCC)cc2O)c(O)c1`, the Injected dose was found to be 5.24% in the test on Rattus norvegicus [1]; 0.87% in the test with Rattus norvegicus [2]; 7.73% with Rattus norvegicus [3]; 0.42% in the test on Rattus norvegicus [4]; 0.8% in the test with Rattus norvegicus [5]; 3% in the test with Rattus norvegicus [7]. In addition, the Injected dose is 2.42% in the test on Rattus norvegicus [9], 29.5% with Rattus norvegicus [10], 0.91% with Rattus norvegicus [11] and 0.49% in the test with Rattus norvegicus [14]. The Ratio in test [6] is 0.29; in test [8], 40.5; in test [12] it was 2.2; in test [13], 0.73; in test [15], 20.9; in [16] it was 2.7.

On to `CC(C)c1ccc(O)c(/C=N/CCCNCCNCCC/N=C/c2cc(C(C)C)ccc2O)c1`, for which the Injected dose in the test with Rattus norvegicus [1] came out at 6.02%; with Rattus norvegicus [2], 0.55%; in the test with Rattus norvegicus [3] it was 23.4%; with Rattus norvegicus [4], 1.21%; in the test on Rattus norvegicus [5] it was 1.06%; with Rattus norvegicus [7], 8.5%. In addition, the Injected dose with Rattus norvegicus [9] was 3.95%; with Rattus norvegicus [10] it was 49.2%; in the test on Rattus norvegicus [11], 0.67%; in the test on Rattus norvegicus [14], 0.36%. Moreover, the Ratio in [6] was 0.16; in [8] it was 8.6; in test [12], 0.54; in test [16], 0.75.
